Assay results: ChEMBL document CHEMBL4038311, “An Ursolic Acid Derived Small Molecule Triggers Cancer Cell Death through Hyperstimulation of Macropinocytosis” (J Med Chem, 2017)
Calls of active or inactive are those of the source. The calls are words filed in the database; no cut-off is given here.

Experiments:
Format in all cases: functional, cell-based
HeLa [1] = experiment: Anticancer activity against human HeLa cells assessed as decrease in cell viability at 20 uM preincubated cells with Z-VAD-FMK for 1 hr followed by compound addition measured after 48 hrs by CCK8 assay
Summary of the method: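 HeLa cells pretreated 1 h with 50 µM z-VAD-FMK, then given the compound. Viability read after 48 h by CCK-8 (450 nm), with DMSO-treated wells as control.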

HeLa [2] = experiment: Induction of apoptosis in human HeLa cells assessed as increase in cleaved caspase-3 levels at 20 to 30 uM after 24 hrs by Western blot analysis
Summary of the method: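 HeLa given indicated concentrations. RIPA lysates, BCA-quantified, SDS-PAGE and PVDF transfer. Anti-caspase-3 or anti-PARP1 applied overnight at 4 °C after 1 h 5% milk block, secondary 2 h at RT. Infrared imaging, GAPDH as loading control.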

HeLa [3] = experiment: Induction of methuosis in human HeLa cells assessed as decrease in cell viability preincubated cells with actin inhibitor cytochalasin D for 1 hr followed by compound addition measured after 48 hrs by CCK8 assay

In the case of `C[C@H]1[C@H](C)CC[C@]2(C(=O)O)CC[C@]3(C)C(=CC[C@@H]4[C@@]5(C)Cc6cnn(-c7ccc(C#N)cc7)c6C(C)(C)[C@@H]5CC[C@]43C)[C@H]12`, the Activity (HeLa [1]) is reported as “Active”, the Activity (HeLa [2]) is reported as “Active” and the Activity (HeLa [3]) is reported as “inactive”.
